Shown are actives, neighbours in structure and some others; about 1.4% of the full set was active somewhere.
PG9 Ab binder: binders of HIV-1 gp120 antibody PG9, primary screen, biochemical, TR-FRET | inhibition, % at 6.7 µM | AID 624416, 2012 | TR-FRET gp120-PG9 antibody binding | actives 0.43% (n = 360,000) | HIV-1 gp120 / PG9 antibody interaction; in the data active = inhibition above about 8.5%
NR2E3 ag-1: NR2E3 agonists in two-hybrid cells, primary screen, cell-based, luminescence, CHO-S, Gal4-NCOR/VP16-NR2E3; Photoreceptor-specific nuclear receptor (Homo sapiens), Q9Y5X4; actives 0.35% (n = 360,000); luciferase; inhibition of corepressor binding, % at 3.98 µM;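 active = inhibition above the mean of all tested compounds plus 3 SD, cut at about 70% in these data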;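 note: 0% = DMSO with NR2E3 transfected cells and 100% = cells lacking NR2E3 construct; higher means lower luciferase signal from less NR2E3 corepressor binding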
NR2E3 ag-2: inhibitors of NR2E3-RetCOR corepressor binding, primary screen, NR2E3 agonist project, biochemical, TR-FRET, GST-NR2E3, biotin-RetCOR; 1536-well; inhibition of corepressor binding, % at 4.78 µM; actives 0.12% (n = 320,000);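 active = percent inhibition above the cutoff of mean plus 3 SD of all tested compounds, set per screening campaign, cut at about 20% in these data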;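 note: 0% = DMSO wells and 100% = biotin wells as full block of FRET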
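Material: NR2E3–RetCOR corepressor complex / Amount: 1.35 nM GST-NR2E3 / Medium: Tris pH 7.5 / Compound: single nominal compound dose of 4.8 µM / Incubation: 5 h at 4 °C / Technique: TR-FRET, Eu(K)-anti-GST donor, streptavidin-D2 acceptor, ex 340, em 617/671 nm / Read-out basis: percent loss of FRET ratio relative to control wells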
Rev-erbA mod: modulators of Rev-erb alpha DNA binding, primary screen, biochemical, FITC-DNA, fluorescence polarization, uHTS. Nuclear receptor subfamily 1 group D member 1 (Homo sapiens), P20393. AID 1259318, 2017. Rev-erbα–FITC-DNA binding, 90 min. actives 0.79% (n = 370,000). activity, % at 10 µM;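 active = activity above about 14%, limit read from the data; passing the limit was not always enough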;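 note: 0% = DMSO wells with 35 nM protein and 100% = DMSO wells with 750 nM protein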
Target sequence (P20393 whole entry, looked up): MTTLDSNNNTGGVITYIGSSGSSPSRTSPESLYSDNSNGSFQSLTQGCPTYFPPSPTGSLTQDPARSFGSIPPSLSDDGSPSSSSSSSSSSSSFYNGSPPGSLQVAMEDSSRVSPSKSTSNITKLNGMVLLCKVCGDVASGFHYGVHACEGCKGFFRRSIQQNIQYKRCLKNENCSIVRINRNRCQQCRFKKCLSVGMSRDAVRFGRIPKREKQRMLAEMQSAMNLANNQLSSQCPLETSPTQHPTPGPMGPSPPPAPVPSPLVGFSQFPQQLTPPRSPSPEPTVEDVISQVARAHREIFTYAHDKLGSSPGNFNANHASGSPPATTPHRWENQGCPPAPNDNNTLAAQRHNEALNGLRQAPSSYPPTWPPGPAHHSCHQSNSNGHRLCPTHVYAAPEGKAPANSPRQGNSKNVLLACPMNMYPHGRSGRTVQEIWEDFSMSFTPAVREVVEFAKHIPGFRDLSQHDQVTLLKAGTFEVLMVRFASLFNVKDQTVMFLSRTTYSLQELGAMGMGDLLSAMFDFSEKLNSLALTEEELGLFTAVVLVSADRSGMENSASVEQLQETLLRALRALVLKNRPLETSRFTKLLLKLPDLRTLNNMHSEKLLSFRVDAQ
NR2E3 ag conf: NR2E3 agonist confirmation in cells, cell-based, luminescence, CHO-S two-hybrid. AID 624378, 2012. shares compounds with NR2E3 ag-1. inhibition, % at 3.98 µM. actives 51% (n = 2,300). CHO-S mammalian two-hybrid NR2E3-NCOR, luciferase luminescence;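 active = average inhibition above a cutoff equal to the mean inhibition of all tested compounds plus one SD, cut at about 70% in these data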;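 note: 0% = DMSO in NR2E3 cells and 100% = DMSO in cells lacking NR2E3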
VP16 counter: GAL4-VP16 reporter modulators, confirmation, counter-screen for NR2E3 agonist project, cell-based, luminescence, CHO-S, high throughput; shares compounds with NR2E3 ag-1; actives 29% (n = 2,300); AID 624379, 2012; CHO-S GAL4-VP16 luciferase reporter; inhibition, % at 3.98 µM;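 active = mean inhibition above a cutoff equal to the average over all tested compounds plus one standard deviation, cut at about 70% in these data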;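 note: luciferase from a UAS reporter driven by GAL4-VP16 transactivation; 0% = DMSO with VP16-transfected cells and 100% = DMSO with cells lacking VP16; higher means less reporter light so more repression of VP16 activity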
* = called active by the depositor.

CCN(CC)c1ccc2cc(C(N)=O)c(=O)oc2c1 was read as PG9 Ab binder -2, NR2E3 ag-1 -20, NR2E3 ag-2 4 and Rev-erbA mod 9.
For CN(CC(=O)Nc1cccc(F)c1)C(=O)c1ccc(N2CCCC2)c([N+](=O)[O-])c1 the results were PG9 Ab binder -1, NR2E3 ag-1 63, NR2E3 ag-2 -4, Rev-erbA mod -1, NR2E3 ag conf 19 and VP16 counter 23.
COc1ccc2c(c1)N[C@@](CCNC=O)(c1[nH]c3ccccc3c1CCNC=O)C2=O was read as Rev-erbA mod -6.
Screening CN(CC(=O)Nc1ccccc1Cl)C(=O)c1cccc(S(=O)(=O)N2CCN(c3ccccc3)CC2)c1 returned PG9 Ab binder 2, NR2E3 ag-1 63, Rev-erbA mod 6, NR2E3 ag conf 82* and VP16 counter 63.
`O=C(C1CCN(c2cncnc2)CC1)N1CCOCC1` gave Rev-erbA mod -11.
COc1ccc(CCNC(=O)CCc2nc3sc4c(c3c(=O)[nH]2)CCCC4)cc1 was read as PG9 Ab binder 7, NR2E3 ag-1 -4, NR2E3 ag-2 3 and Rev-erbA mod 0.
For CCn1c(COc2ccc(C)cc2)nnc1SCC(=O)Nc1ccc(Oc2ccccc2)cc1 the results were Rev-erbA mod 0.
`Cc1ccc(C(=O)C2CCN(CC(=O)N(C)C3CCCCC3)CC2)cc1` gave Rev-erbA mod -5.
O=C(NCCc1ccccc1)c1cc(-c2ccccc2)c(N2CCOCC2)s1 was read as PG9 Ab binder 2, NR2E3 ag-1 -18, NR2E3 ag-2 5 and Rev-erbA mod -1.
Screening C=CCN(CC#Cc1ccccc1)CC1CC1 returned Rev-erbA mod 2.
Cc1c(CN(C)C(=O)c2sc3cc(Cl)ccc3c2Cl)cnn1C was read as PG9 Ab binder -3, NR2E3 ag-1 48, NR2E3 ag-2 0, Rev-erbA mod 4, NR2E3 ag conf 72* and VP16 counter 66.
COc1cccc(C(=O)Nc2nnc(S(=O)(=O)N(C)Cc3ccc(F)cc3)s2)c1 was read as PG9 Ab binder 0, NR2E3 ag-1 50, NR2E3 ag-2 1, Rev-erbA mod 9, NR2E3 ag conf 41 and VP16 counter 19.
Cc1oc2ccc(O)cc2c1C(=O)c1ccc([N+](=O)[O-])cc1 was read as PG9 Ab binder -3, NR2E3 ag-1 -38, NR2E3 ag-2 2 and Rev-erbA mod -3.
Cc1nc(-c2ccc(S(=O)(=O)Nc3cccc(Cl)c3)cc2)co1 was read as PG9 Ab binder 3, NR2E3 ag-1 35, NR2E3 ag-2 0 and Rev-erbA mod 3.
For O=S(=O)(Nc1nc(-c2ccccc2)cs1)c1cc(Cl)ccc1Cl the results were PG9 Ab binder -2, NR2E3 ag-1 57, NR2E3 ag-2 3, Rev-erbA mod -5, NR2E3 ag conf 57 and VP16 counter 42.
`O=C1C2C3C=CC(C3)C2C(=O)N1c1ccc(Cc2ccncc2)cc1` (stereo not drawn) gave PG9 Ab binder 1, NR2E3 ag-1 52, NR2E3 ag-2 3, Rev-erbA mod -3, NR2E3 ag conf 12 and VP16 counter 34.
COCCN(Cc1cc2cc3c(cc2nc1Cl)OCO3)C(=O)Nc1ccc(F)cc1 was read as PG9 Ab binder 1, NR2E3 ag-1 52, NR2E3 ag-2 -2, NR2E3 ag conf 64 and VP16 counter 51.

Screening data: PubChem, several laboratories
